Measured values reported in ChEMBL document CHEMBL1131617 (J Med Chem, 1998).

How the values were obtained:
Mu-type opioid receptor = Mu-type opioid receptor (Rattus norvegicus, UniProt P33535); assay: Relative affinity against Opioid receptor mu 1 in thalamus using [3H]DAMGO as radioligand; type: tissue-based
Procedure, shortened: (§1)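 Radioligand competition binding was run per earlier published conditions. Inhibition was screened at 100 nM and 10 µM. Incubated tubes were filtered through glass-fibre filters on a vacuum manifold. Nonspecific binding was counts bound in the presence of a saturating concentration of an established competing ligand. Reference drugs were run in parallel as positive controls.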

D(1A) dopamine receptor = D(1A) dopamine receptor (Rattus norvegicus, UniProt P18901); assay: Relative affinity for Dopamine receptor D1 in striatum using [3H]SCH-23390; type: tissue-based; procedure, shortened: as §1
Chain of D(1A) dopamine receptor (P18901 whole entry): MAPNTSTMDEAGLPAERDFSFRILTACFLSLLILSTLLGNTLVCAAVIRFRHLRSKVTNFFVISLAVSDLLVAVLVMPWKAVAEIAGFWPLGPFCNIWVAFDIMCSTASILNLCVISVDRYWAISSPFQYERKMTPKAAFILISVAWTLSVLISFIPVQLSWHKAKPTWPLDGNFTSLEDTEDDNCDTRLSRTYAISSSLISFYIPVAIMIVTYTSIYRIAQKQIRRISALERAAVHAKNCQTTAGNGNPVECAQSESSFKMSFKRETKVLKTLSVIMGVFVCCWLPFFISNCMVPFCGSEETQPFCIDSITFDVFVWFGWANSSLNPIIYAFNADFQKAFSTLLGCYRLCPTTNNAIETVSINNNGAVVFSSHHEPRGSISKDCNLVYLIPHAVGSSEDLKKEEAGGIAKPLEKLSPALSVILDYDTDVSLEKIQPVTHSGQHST

[1] = molecular target: Kappa-type opioid receptor (Rattus norvegicus, UniProt P34975); assay: relative affinity against Opioid receptor kappa 1 in insular Ctx using [3H]U-69593 as radioligand
Chain of Kappa-type opioid receptor (P34975 whole entry): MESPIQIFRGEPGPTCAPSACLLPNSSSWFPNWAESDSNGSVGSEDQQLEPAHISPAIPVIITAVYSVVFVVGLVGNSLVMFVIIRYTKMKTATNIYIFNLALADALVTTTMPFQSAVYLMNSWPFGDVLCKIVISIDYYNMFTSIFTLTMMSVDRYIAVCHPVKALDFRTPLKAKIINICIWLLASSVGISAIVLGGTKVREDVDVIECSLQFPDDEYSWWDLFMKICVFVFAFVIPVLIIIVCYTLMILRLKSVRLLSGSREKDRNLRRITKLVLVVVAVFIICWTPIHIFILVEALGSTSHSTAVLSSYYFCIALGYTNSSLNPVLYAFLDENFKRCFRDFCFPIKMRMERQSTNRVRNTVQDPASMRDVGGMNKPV

D(3) dopamine receptor = D(3) dopamine receptor (Rattus norvegicus, UniProt P19020); assay: relative affinity against Dopamine receptor D3 in ventral striatum using [3H](+)-7-OH-DPAT as radioligand; type: tissue-based; procedure, shortened: as §1
Chain of D(3) dopamine receptor (P19020 whole entry): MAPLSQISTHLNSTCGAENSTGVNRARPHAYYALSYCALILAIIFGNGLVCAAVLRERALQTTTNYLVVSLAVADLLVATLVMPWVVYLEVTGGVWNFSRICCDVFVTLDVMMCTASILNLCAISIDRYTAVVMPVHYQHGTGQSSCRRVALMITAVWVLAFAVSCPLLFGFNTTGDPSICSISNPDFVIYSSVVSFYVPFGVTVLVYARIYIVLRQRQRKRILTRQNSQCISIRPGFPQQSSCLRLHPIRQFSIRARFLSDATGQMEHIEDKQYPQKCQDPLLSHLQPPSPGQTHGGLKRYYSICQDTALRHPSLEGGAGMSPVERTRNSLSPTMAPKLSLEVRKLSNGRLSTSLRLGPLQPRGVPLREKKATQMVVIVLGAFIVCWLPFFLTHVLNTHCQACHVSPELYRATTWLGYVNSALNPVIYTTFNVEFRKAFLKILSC

Glutamate NMDA receptor = assay: relative affinity against N-methyl-D-aspartate glutamate receptor in caudate using [3H](+)-MK-801 as radioligand; type: protein-complex assay
Procedure, shortened: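 Tubes incubated under the specified conditions, then filtered on glass-fibre filters and counted. Nonspecific binding taken as cpm bound with a saturating concentration of an established competing ligand. Reference drugs run in parallel as positive controls.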

[2] = molecular target: Sodium-dependent serotonin transporter (Rattus norvegicus, UniProt P31652); assay: relative affinity against serotonin transporter using RTI-55 as radioligand; procedure, shortened: as §1
Chain of Sodium-dependent serotonin transporter (P31652 whole entry): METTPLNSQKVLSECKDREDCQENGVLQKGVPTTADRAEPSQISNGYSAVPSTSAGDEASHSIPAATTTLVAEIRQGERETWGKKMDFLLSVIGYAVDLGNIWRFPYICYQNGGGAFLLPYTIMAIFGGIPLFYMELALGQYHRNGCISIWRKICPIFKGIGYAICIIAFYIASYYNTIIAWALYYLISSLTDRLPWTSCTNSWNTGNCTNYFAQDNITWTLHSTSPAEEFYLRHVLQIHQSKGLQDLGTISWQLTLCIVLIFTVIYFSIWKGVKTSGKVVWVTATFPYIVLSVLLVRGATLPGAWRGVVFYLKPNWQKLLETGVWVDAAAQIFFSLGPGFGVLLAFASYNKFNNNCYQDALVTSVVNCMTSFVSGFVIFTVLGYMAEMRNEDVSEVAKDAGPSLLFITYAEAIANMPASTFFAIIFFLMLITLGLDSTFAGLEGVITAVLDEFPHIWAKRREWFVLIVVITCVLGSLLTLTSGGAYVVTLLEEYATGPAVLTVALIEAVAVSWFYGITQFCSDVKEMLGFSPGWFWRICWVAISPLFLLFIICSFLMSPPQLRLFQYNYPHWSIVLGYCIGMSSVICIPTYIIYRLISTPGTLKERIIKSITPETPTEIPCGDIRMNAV

D(2) dopamine receptor = D(2) dopamine receptor (Rattus norvegicus, UniProt P61169); assay: relative affinity against Dopamine receptor D2 in striatum using [3H]YM-09151-2 as radioligand; type: tissue-based; procedure, shortened: as §1
Chain of D(2) dopamine receptor (P61169 whole entry): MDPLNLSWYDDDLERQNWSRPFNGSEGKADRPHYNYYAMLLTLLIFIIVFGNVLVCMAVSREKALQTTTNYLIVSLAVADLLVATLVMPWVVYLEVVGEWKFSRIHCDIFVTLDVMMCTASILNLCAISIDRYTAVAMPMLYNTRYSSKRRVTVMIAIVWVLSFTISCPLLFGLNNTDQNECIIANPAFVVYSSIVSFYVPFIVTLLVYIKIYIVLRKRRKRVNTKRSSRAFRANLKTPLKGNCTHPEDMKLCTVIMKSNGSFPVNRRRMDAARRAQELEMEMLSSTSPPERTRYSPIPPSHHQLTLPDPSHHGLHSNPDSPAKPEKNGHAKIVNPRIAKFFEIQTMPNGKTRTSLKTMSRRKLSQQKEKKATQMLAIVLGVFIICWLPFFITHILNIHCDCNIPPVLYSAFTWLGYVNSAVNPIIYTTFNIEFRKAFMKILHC

[3] = molecular target: Sodium-dependent dopamine transporter (Rattus norvegicus, UniProt P23977); assay: relative affinity against dopamine transporter using WIN-35428 as radioligand; procedure, shortened: as §1
Chain of Sodium-dependent dopamine transporter (P23977 whole entry): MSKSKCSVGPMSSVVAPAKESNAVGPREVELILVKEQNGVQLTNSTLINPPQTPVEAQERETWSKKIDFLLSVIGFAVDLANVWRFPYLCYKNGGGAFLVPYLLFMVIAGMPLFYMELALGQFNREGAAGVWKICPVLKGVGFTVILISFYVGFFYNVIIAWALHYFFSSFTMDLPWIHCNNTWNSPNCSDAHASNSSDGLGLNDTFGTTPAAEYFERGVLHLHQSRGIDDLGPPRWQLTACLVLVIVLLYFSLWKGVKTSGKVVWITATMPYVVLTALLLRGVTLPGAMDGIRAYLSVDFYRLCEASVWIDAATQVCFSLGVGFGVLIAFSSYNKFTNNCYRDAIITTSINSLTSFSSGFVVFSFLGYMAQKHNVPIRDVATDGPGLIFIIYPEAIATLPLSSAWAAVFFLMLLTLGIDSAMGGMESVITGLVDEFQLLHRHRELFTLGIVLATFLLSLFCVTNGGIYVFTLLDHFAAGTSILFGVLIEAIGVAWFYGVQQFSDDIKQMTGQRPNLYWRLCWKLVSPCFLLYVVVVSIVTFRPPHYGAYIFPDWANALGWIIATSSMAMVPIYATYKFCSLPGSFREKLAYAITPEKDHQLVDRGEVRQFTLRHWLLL

Chain of Mu-type opioid receptor (P33535 whole entry): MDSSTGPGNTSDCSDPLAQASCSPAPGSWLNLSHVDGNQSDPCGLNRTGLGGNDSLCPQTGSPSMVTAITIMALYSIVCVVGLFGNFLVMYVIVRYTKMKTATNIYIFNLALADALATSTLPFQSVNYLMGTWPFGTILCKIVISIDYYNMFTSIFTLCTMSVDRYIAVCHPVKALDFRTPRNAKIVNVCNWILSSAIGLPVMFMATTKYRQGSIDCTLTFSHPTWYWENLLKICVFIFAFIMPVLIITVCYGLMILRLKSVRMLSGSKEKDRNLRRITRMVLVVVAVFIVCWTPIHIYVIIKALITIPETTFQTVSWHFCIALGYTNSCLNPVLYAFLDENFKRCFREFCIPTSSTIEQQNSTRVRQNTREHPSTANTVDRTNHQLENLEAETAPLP

Compound	IC50 (Mu-type opioid receptor)	IC50 (D(1A) dopamine receptor)	IC50 [1]	IC50 (D(3) dopamine receptor)	IC50 (Glutamate NMDA receptor)	IC50 [2]	IC50 (D(2) dopamine receptor)	IC50 [3]
CCN1CCc2c(sc3ccccc23)C(c2cccc(Br)c2)C1 (stereo not drawn)	5 µM	5 µM	12.5 µM	2 µM	46.6 µM	4.3 µM	3.5 µM	0.21 µM
CCN1CCc2c(sc3ccccc23)C(c2ccccc2)C1 (stereo not drawn)	2.2 µM	3 µM	1.3 µM	0.6 µM	42 µM	0.3 µM	5 µM	0.14 µM
CN1CCc2c([nH]c3ccccc23)C(c2ccccc2)C1 (stereo not drawn)	3.1 µM	20 µM	21.2 µM	4.2 µM	–	0.19 µM	27.2 µM	0.18 µM
CCN1CCc2c(sc3ccccc23)C(c2ccc(Cl)c(Cl)c2)C1 (stereo not drawn)	54.5 µM	70 µM	15.9 µM	2 µM	81 µM	1.2 µM	5 µM	0.25 µM
CCN1CCc2c(sc3ccccc23)C(c2cccc([N+](=O)[O-])c2)C1 (stereo not drawn)	3.1 µM	5 µM	16.2 µM	0.6 µM	32 µM	1.1 µM	3.1 µM	0.25 µM
COc1cc2c(cc1OC)C(c1ccccc1)CN(C)CC2 (stereo not drawn)	–	0.491 µM	–	–	–	–	–	–
CC[C@@H]1CC2C[C@@H]3c4[nH]c5ccc(O)cc5c4CCN(C2)C13	0.16 µM	> 10 µM	4.24 µM	> 10 µM	31.4 µM	0.04 µM	> 10 µM	–
CC[C@H]1C[C@@H]2C[C@H]3c4[nH]c5ccc(OC)cc5c4CCN(C2)[C@@H]13 [IBOGAINE]	–	> 10 µM	–	> 10 µM	5.2 µM	0.59 µM	> 10 µM	4.11 µM
